Source: ChEMBL document CHEMBL1126006, “Synthesis, specificity, and antifungal activity of inhibitors of the Candida albicans delta 24-sterol methyltransferase” (J Med Chem, 1992)
Values after ≈ are worked out from the molar mass of the structure shown.

What was measured:
Candida albicans [1] = assay: In vitro Minimum inhibitory concentration was determined by microbroth dilution assay on Candida albicans; format: functional
Method in brief: (§1)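 Microbroth dilution, 4×10^3 cells/mL (C. albicans B311; C. tropicalis and T. glabrata clinical isolates, pre-grown 18 h at 35 °C and washed) in YNB with asparagine and glucose, pH 5.5; 0.10–100 μg/mL drug, 1% DMSO final; 24 h at 35 °C, quadruplicate wells. MIC read visually as first concentration with marked growth reduction; geometric mean reported.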

Candida albicans [2] = assay: In vitro Minimum lethal concentration was determined by microbroth dilution assay on Candida albicans; format: functional
Method in brief: (§2)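 C. albicans strain B311; C. tropicalis and T. glabrata were clinical isolates. Yeasts were pregrown 18 h at 35 °C, 125 rpm, in the test medium, saline-washed three times and counted by hemocytometer. Assay medium was YNB with 0.15% asparagine and 2% glucose, pH 5.5. Final drug 0.10 to 100 μg/mL, 1% DMSO, 4×10^3 cells/mL, quadruplicate wells, 35 °C for 24 h. MLC = first concentration whose subculture (Sabouraud agar, 48 h, 35 °C) gave ≤50 CFU/mL; geometric mean reported.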

Candida tropicalis [3] = assay: In vitro Minimum inhibitory concentration was determined by microbroth dilution assay on Candida tropicalis; format: functional; method in brief: as §1
Candida tropicalis [4] = assay: In vitro Minimum lethal concentration was determined by microbroth dilution assay on Candida tropicalis; format: functional; method in brief: as §2
Candida albicans [5] = assay: Compound was tested for the inhibition of Delta 24-sterol-C-methyl-transferase
Method in brief: (§3)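 Microsomes from C. albicans ATCC 28367, 0.20 mg microsomal protein per assay; desmosterol as sterol substrate, SAM 25 μM; standard assay pH 7.5. Reversible inhibition patterns and constants fitted by Cleland COMP/NONCOMP, or otherwise by a parabolic competitive inhibition equation, which gives the alpha cooperativity factor for binding of two inhibitor molecules.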

Candida albicans [6] = assay: Inhibition type against delta 24-sterol Methyl transferase; method in brief: as §3
Nakaseomyces glabratus [7] = assay: In vitro Minimum lethal concentration was determined by microbroth dilution assay on Torulopsis glabrata; format: functional; method in brief: as §2
Nakaseomyces glabratus [8] = assay: In vitro Minimum inhibitory concentration was determined by microbroth dilution assay on Torulopsis glabrata; format: functional; method in brief: as §1
Candida albicans [9] = assay: Compound was tested for the inhibition of delta24-sterol Methyl transferase; method in brief: as §3
Candida albicans [10] = assay: Alpha factor which describes the cooperativity of binding of 2 identical inhibitor molecules.; method in brief: as §3
Candida albicans [11] = tested on: Candida albicans

| Compound | MIC (Candida albicans [1]) | MLC (Candida albicans [2]) | MIC (Candida tropicalis [3]) | MLC (Candida tropicalis [4]) | Kis (Candida albicans [5]) | Inhibition type (Candida albicans [6]) | MLC (Nakaseomyces glabratus [7]) | MIC (Nakaseomyces glabratus [8]) | Kis (Candida albicans [9]) | Alpha c (Candida albicans [10]) | Kii (Candida albicans [11]) |
| --- | --- | --- | --- | --- | --- | --- | --- | --- | --- | --- | --- |
| CC(C)SCC[C@@H](C)C1CCC2C3CC=C4C[C@@H](O)CC[C@]4(C)C3CC[C@@]21C (some centres not stated) | 50 µg/mL (≈ 124 µM) | >100 µg/mL | > 100 µg/mL | >100 µg/mL | 1500 nM | Competitive | >100 µg/mL | > 100 µg/mL |  |  |  |
| C[C@H](CCc1nccn1C)C1CC[C@@]2(C)C3=C(CC[C@]12C)[C@@]1(C)CC[C@H](O)C(C)(C)C1CC3 (some centres not stated) | 0.4 µg/mL (≈ 0.884 µM) | >100 µg/mL | 12.5 µg/mL (≈ 27.6 µM) | 100 µg/mL (≈ 221 µM) |  | Parabolic competitive | >100 µg/mL | > 100 µg/mL | 5 nM |  |  |
| CC(C)SCC[C@@H](C)C1CC[C@@]2(C)C3=C(CC[C@]12C)[C@@]1(C)CC[C@H](O)C(C)(C)C1CC3 (some centres not stated) |  |  |  |  |  | Competitive |  |  | 72000 nM |  |  |
| CC[S+](CC[C@@H](C)C1CCC2C3CC=C4C[C@@H](O)CC[C@]4(C)C3CC[C@@]21C)C(C)C.[I-] (some centres not stated) | 100 µg/mL | >100 µg/mL | 100 µg/mL | >100 µg/mL |  | Parabolic competitive | >100 µg/mL | > 100 µg/mL | 500 nM |  |  |
| C[C@@H]1[C@H](O)[C@@H](C)/C=C/C=C/C=C/C=C/C=C/C=C/C=C/[C@H](O[C@@H]2O[C@H](C)[C@@H](O)[C@H](N)[C@@H]2O)C[C@@H]2O[C@](O)(C[C@@H](O)C[C@@H](O)[C@H](O)CC[C@@H](O)C[C@@H](O)CC(=O)O[C@H]1C)C[C@H](O)[C@H]2C(=O)O [AMPHOTERICIN B] | 0.2 µg/mL (≈ 0.216 µM) | 0.8 µg/mL (≈ 0.866 µM) | 0.2 µg/mL (≈ 0.216 µM) | 0.4 µg/mL (≈ 0.433 µM) |  |  | 0.4 µg/mL (≈ 0.433 µM) | 0.1 µg/mL (≈ 0.108 µM) |  |  |  |
| C[C@H](CCC(=N)N)C1CC[C@@]2(C)C3=C(CC[C@]12C)[C@@]1(C)CC[C@H](O)C(C)(C)C1CC3.O=S(=O)(O)C(F)(F)F (some centres not stated) | 0.2 µg/mL | 12.5 µg/mL | 0.4 µg/mL | 12.5 µg/mL | 11 nM | Parabolic competitive | 50 µg/mL | 3.1 µg/mL |  | 0.06 |  |
| CC(C)[S+](C)CC[C@@H](C)C1CCC2C3CC=C4C[C@@H](O)CC[C@]4(C)C3CC[C@@]21C.[I-] (some centres not stated) | 0.2 µg/mL | 50 µg/mL | 0.2 µg/mL | 6.3 µg/mL | 16 nM | Parabolic competitive | 50 µg/mL | 1.6 µg/mL |  | 0.05 |  |
| CC(=O)N1CCN(c2ccc(OCC3COC(Cn4ccnc4)(c4ccc(Cl)cc4Cl)O3)cc2)CC1 (configuration not stated) [KETOCONAZOLE] | 0.1 µg/mL (≈ 0.188 µM) | 12.5 µg/mL (≈ 23.5 µM) | 1.6 µg/mL (≈ 3.01 µM) | 6.3 µg/mL (≈ 11.9 µM) |  |  | 12.5 pug ml-1 | 3.1 µg/mL (≈ 5.83 µM) |  |  |  |
| CC(C)[S+](C)CC[C@@H](C)C1CC[C@@]2(C)C3=C(CC[C@]12C)[C@@]1(C)CC[C@H](O)C(C)(C)C1CC3 (some centres not stated) |  |  |  |  |  | Parabolic competitive |  |  | 21 nM | 0.02 |  |
| CC(C)[S+]([O-])CC[C@@H](C)C1CCC2C3CC=C4C[C@@H](O)CC[C@]4(C)C3CC[C@@]21C (some centres not stated) |  |  |  |  |  | Competitive |  |  | 20000 nM |  |  |
| C[C@H](CCC(N)=[N+](C)C)C1CC[C@@]2(C)C3=C(CC[C@]12C)[C@@]1(C)CC[C@H](O)C(C)(C)C1CC3 (some centres not stated) |  |  |  |  |  | Parabolic competitive |  |  | 6 nM |  |  |
| C[C@H](CCc1ncc[nH]1)C1CC[C@@]2(C)C3=C(CC[C@]12C)[C@@]1(C)CC[C@H](O)C(C)(C)C1CC3 (some centres not stated) | 1.6 µg/mL (≈ 3.65 µM) | >100 µg/mL | > 100 µg/mL | >100 µg/mL |  | Noncompetitive | >100 µg/mL | > 100 µg/mL | 11 nM |  | 25 nM |
